# Assay results taken from PMC3966491 (Chemical biology & drug design, 2013).
# Legend:
# [1] = target: AKT1 (PKB alpha) (Homo sapiens, UniProt P31749); assay: AKT1 in vitro kinase assay; type: biochemical
# Method in brief: (§1)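 Z′-LYTE assay. Enzyme per 10 μL reaction: AKT1 0.34–7.65 ng, AKT2 1–40 ng, or AKT3 0.56–8.3 ng. Reaction contained 2 μM Ser/Thr 06 peptide, ATP at Km, 50 mM HEPES pH 7.5, 0.01% BRIJ-35, 10 mM MgCl2 and 1 mM EGTA. After 1 h, Development Reagent A (1:2048) protease cleaved non-phosphorylated peptide. Read-out was the coumarin 445 nm/fluorescein 520 nm emission ratio; curves were fitted.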
# [2] = target: AKT3 (PKB gamma) (Homo sapiens, UniProt Q9Y243); assay: AKT3 in vitro kinase assay; type: biochemical
# AKT3 (PKB gamma), sequence (Q9Y243 whole entry): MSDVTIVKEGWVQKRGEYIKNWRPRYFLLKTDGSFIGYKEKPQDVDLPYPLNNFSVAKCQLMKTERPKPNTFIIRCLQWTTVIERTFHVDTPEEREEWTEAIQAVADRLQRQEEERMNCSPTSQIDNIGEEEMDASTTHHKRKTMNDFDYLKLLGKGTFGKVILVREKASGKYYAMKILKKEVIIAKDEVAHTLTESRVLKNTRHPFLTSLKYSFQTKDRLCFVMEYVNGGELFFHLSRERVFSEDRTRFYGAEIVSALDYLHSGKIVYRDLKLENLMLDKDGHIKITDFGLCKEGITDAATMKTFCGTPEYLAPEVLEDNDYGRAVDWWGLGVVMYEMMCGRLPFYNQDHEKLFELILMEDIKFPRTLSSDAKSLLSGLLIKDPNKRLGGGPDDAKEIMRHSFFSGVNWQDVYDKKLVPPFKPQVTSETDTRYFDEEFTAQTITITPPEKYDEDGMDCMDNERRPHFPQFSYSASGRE
# Method in brief: as §1
# [3] = target: T1, CHUK (IKK alpha) (Homo sapiens, UniProt O15111); assay: IKKα; type: biochemical
# T1 sequence (O15111 1-745): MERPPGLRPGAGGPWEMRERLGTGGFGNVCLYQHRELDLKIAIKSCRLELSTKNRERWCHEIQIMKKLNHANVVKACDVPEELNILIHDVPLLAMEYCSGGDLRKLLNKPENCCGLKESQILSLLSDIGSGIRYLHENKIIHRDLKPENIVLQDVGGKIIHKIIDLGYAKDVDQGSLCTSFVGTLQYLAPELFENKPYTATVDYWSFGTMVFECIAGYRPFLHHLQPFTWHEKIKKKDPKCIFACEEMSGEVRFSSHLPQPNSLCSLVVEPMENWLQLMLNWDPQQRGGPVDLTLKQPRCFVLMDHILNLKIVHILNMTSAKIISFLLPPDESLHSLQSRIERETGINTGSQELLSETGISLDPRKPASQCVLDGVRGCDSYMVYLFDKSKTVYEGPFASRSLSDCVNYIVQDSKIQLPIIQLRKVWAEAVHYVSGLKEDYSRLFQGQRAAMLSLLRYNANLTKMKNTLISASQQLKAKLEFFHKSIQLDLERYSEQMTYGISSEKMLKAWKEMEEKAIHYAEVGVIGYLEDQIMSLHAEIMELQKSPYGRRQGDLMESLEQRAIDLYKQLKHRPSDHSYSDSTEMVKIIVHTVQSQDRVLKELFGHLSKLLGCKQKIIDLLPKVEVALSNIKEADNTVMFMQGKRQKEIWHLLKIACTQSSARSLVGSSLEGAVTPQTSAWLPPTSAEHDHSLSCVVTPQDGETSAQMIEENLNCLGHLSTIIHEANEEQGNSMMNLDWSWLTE
# Method in brief: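 ADAPTA ADP-detection format. Detection mix added EDTA (stop), europium-labelled anti-ADP antibody and Alexa Fluor 647 ADP tracer; ADP formation was taken from the emission ratio. Where noted, IC50 was predicted from % inhibition at 1 μM test compound, mean of two experiments.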
# [4] = test system: UACC903 xenograft tumor sections; assay: TUNEL and IκB immunohistochemistry of xenograft tumor sections; type: in vivo, nude mice; conditions: tumors from treated mice vs vehicle, after 28 days
# Method in brief: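 Female nude mice (6–7 weeks) received 1×10^6 UACC903 cells in PBS subcutaneously in the flank. After 4 weeks, tumours were fixed, paraffin-sectioned, immunostained (DAB, haematoxylin) or TUNEL-stained, then scanned. Scores: TUNEL-positive nuclei/area and IκB immunoscore/area; error bars SEM.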
# [5] = test system: Human UACC903 melanoma cells xenograft; assay: in vivo melanoma xenograft study; conditions: oral gavage twice a week, 10 mg/kg and 25 mg/kg, single agent, nude mice
# [6] = test system: 21 protein kinases including SPHK1, SPHK2, FES and AURKB; assay: in vitro selectivity against 21 protein kinases; type: biochemical; conditions: 21 protein kinases previously inhibited by compound 1
# [7] = test system: AKT levels and phosphorylation of its substrate PRAS40; assay: Western blot of AKT pathway in melanoma UACC903 cells; type: cell-based, human; conditions: 4 hours
# [8] = in vitro microsomal stability; type: in vitro ADME
# [9] = target: AKT2 (PKB beta) (Homo sapiens, UniProt P31751); assay: AKT2 in vitro kinase assay; type: biochemical
# AKT2 (PKB beta), sequence (P31751 whole entry): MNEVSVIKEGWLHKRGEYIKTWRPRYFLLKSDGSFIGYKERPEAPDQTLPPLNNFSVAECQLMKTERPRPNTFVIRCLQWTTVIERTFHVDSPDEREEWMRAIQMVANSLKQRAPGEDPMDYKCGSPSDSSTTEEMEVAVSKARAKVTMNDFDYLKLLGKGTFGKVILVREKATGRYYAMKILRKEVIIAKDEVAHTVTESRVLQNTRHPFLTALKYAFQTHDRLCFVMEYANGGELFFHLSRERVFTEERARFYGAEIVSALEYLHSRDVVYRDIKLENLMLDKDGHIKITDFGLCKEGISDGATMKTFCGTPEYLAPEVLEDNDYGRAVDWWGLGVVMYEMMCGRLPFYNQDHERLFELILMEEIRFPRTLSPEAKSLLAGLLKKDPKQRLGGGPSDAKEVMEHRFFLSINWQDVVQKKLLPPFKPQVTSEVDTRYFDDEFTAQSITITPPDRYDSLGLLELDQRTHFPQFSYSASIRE
# Method in brief: as §1
# [10] = target: T2, IKBKB (IKK beta) (Homo sapiens, UniProt O14920); assay: IKKβ; type: biochemical
# T2 sequence (O14920 1-756): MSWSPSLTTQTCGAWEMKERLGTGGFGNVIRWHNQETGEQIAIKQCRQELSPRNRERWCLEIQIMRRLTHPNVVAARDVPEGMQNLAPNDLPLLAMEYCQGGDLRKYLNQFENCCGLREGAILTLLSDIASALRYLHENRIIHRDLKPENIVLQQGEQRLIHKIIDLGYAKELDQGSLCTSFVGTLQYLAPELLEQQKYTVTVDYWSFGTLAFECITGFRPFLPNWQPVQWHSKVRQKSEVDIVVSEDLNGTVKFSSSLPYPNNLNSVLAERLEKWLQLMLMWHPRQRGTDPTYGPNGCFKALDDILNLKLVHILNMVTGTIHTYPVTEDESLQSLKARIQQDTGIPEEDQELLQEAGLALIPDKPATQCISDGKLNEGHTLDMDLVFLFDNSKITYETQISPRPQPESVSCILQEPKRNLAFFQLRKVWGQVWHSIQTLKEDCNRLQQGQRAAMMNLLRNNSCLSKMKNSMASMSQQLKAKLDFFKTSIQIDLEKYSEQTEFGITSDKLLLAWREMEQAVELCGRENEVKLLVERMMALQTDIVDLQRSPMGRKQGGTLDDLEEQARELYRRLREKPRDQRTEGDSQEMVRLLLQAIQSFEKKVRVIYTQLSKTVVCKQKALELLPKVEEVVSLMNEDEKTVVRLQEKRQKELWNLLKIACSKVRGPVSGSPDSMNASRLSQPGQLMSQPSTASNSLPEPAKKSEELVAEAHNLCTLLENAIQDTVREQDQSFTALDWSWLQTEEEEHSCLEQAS
# Method in brief: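 Z′-LYTE format. Development used Reagent B (1:64) protease; read-out was the coumarin 445 nm/fluorescein 520 nm emission ratio. Where noted, IC50 was predicted from % inhibition at 10 μM test compound, mean of two experiments.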
# [11] = test system: phosphorylation of IKK Ser176/180 and total IκB levels; assay: Western blot of NF-κB pathway in TNF-α stimulated UACC903 cells; type: cell-based, human; conditions: 10 μM, 1 hour prior to TNF-α stimulation (20 ng/ml)
# [12] = in vitro plasma stability; type: in vitro ADME
# AKT1 (PKB alpha), sequence (P31749 whole entry): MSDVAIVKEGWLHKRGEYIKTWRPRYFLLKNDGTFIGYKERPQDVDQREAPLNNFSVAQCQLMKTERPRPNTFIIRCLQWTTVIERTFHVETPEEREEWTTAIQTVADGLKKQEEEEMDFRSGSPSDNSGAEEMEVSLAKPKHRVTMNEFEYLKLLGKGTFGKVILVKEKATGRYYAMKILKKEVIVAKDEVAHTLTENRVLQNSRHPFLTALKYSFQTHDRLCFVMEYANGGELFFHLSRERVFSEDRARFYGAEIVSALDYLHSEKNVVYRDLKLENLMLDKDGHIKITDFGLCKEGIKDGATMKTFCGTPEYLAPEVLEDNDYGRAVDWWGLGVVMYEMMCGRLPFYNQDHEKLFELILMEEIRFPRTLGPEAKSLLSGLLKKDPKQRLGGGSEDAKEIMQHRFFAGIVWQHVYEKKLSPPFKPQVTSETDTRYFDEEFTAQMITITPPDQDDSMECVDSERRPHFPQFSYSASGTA
smiles,measurement,setting,value
"O=C(/C=C/c1nc2cc(F)ccc2[nH]1)c1c(-c2ccccc2)c2cc(Cl)ccc2[nH]c1=O [compound 42, (E)-6-chloro-3-(3-(5-fluoro-1H-benzo[d]imidazol-2-yl)acryloyl)-4-phenylquinolin-2(1H)-one]",IC50,[1],5.01 µM
same,IC50,[2],6.49 µM
same,IC50,[3],6.03 µM
same,IκB expression in tumors,[4],higher IκB expression
same,apoptosis in tumors (TUNEL staining),[4],higher levels of apoptosis
same,tumor growth in xenograft,[5],Remarkable tumor growth/suppression
same,IC50 values against all the selected kinases (in words),[6],low micromolar range
same,inhibition of AKT levels and PRAS40 phosphorylation,[7],effectively inhibited
same,microsomal stability,[8],favorable
same,IC50,[9],3.43 µM
same,IC50,[10],1.9 µM
same,inhibition of phosphorylation of IKK Ser176/180 and total IκB levels,[11],effectively inhibited
same,plasma stability,[12],favorable
